Screening data deposited in PubChem by several laboratories.
In the library only some 2.4% were active in any assay of this set; here they are far more common.
EP2 mod = EP2 receptor modulators, cAMP readout, primary screen, cell-based, HTRF cAMP, PGE2 stimulation. hit rate 0.83% among 260,000. induction, % at 25 µM. EP2-expressing cells, cAMP HTRF FRET, PGE2 co-stimulation. Prostaglandin E2 receptor EP2 subtype (Homo sapiens), P43116;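 active = compounds whose cAMP rise, as percent of the full-agonist control response, exceeds 60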;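 note: rat C6 glioma line stably carrying human EP2 under a CMV promoter; the protocol text gives 20 µM as final concentration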
Target sequence (P43116 whole entry, looked up): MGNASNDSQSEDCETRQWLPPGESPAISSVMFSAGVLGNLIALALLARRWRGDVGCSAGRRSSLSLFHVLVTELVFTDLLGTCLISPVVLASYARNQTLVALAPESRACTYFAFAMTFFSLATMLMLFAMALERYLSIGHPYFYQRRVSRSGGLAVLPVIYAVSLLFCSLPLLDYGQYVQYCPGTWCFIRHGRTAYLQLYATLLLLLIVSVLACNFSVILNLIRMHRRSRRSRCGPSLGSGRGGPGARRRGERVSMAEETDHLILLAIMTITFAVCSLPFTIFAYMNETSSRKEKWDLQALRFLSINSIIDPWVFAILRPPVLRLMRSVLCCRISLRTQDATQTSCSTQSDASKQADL
Tb hexokinase = Trypanosoma brucei hexokinase 1 inhibitors, primary screen, biochemical, G6PDH-coupled NADH absorbance, MLSCN library; hexokinase 1 [Trypanosoma brucei]; recombinant TbHK1, G6PDH-coupled NADH A340; inhibition, % at 10 µM; hit rate 0.11% among 220,000; AID 1430, 2008;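 active = inhibition of 50% or more in the single-dose primary screen; inactive = inhibition below 50%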
b-catenin transl = modulators of beta-catenin nuclear translocation, primary screen, imaging, HeLa cells, immunofluorescence, high-content; nuclear translocation activity, % at 5 µM; hit rate 0.3% among 190,000;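 active = nuclear translocation activity above 50% at 5 µM, with a well cell count of 50 or more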;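 note: per-cell ratio of nuclear to cytoplasmic median beta-catenin stain intensity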
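test system = HeLa cells, endogenous beta-catenin | dosing = single 5 µM dose plus 0.02–20 µM confirmation series | times = compound treatment 24 h, 37°C, 5% CO2 | technique = beta-catenin immunofluorescence imaging with DAPI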
EP2 antag = human EP2 receptor antagonists, primary screen, TR-FRET cAMP, C6 glioma cells; Prostaglandin E2 receptor EP2 subtype (Homo sapiens), P43116; hit rate 0.52% among 260,000; inhibition, % at 25 µM; C6 glioma cells expressing human EP2; cells stimulated with saturating PGE2; AID 1422, 2008;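 active = percent inhibition above 40 after rounding to a whole number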;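 note: rat C6 glioma host cells with rolipram phosphodiesterase inhibitor present; the protocol text gives 20 µM as final concentration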
MT stabilize HCS = microtubule stabilizers in HeLa cells, primary screen, imaging, high-content imaging; HeLa tubulin immunostaining HCS, 24 h; share of cells brighter than vehicle mean+2SD; % tubulin-high responders, % at 10 µM; hit rate 0.83% among 200,000; AID 2205, 2009;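 active = plate Z-score above 3 for both tubulin-high and condensed-nucleus cell shares, with cell loss under 80%, at 10 µM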;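 note: anti alpha tubulin signal scored within the nucleus-defined area of each cell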
HMGR II inh = inhibitors of E. faecalis class II HMGR, primary screen, biochemical, Enterococcus faecalis; HMG-CoA reductase (Enterococcus faecalis, mvaE); purified E. faecalis HMGR, NADPH absorbance 340 nm kinetic; inhibition, % at 10 µM; hit rate 0.41% among 190,000;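 active = inhibition above a set limit, the median over all tested compounds plus 3 SD, cut at about 9.5% in these data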;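 note: enzyme runs in reverse so mevalonate oxidation gives rising NADPH absorbance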
Of the large screens only hits and unclear results are named; the others gave an inactive call; ! = repeats disagree.

CCCn1c(C)nc2ccccc21	none (no result: Tb hexokinase, b-catenin transl, MT stabilize HCS, HMGR II inh)
CCCCCNC1=CC(=O)CC(c2ccccc2)C1 (stereo not given)	MT stabilize HCS 47 (no result: b-catenin transl)
CC(C)C(=O)c1cc2c(cc1NC(=O)c1cccs1)OCCO2	EP2 mod 65 (no result: b-catenin transl)
CC(C)C1Cc2c(C#N)c(N)sc(=S)c2CO1 (stereo not given)	EP2 antag 59 (no result: b-catenin transl)
COc1ccc(C(=O)n2c(-c3ccco3)nc3ccccc32)cc1	b-catenin transl 75, MT stabilize HCS 24
CCn1c(SCC(=O)Nc2cccc(NC(=O)c3ccc(F)cc3)c2)nnc1-c1ccncc1	none (no result: Tb hexokinase, b-catenin transl, MT stabilize HCS, HMGR II inh)
CCCn1c(SCC(=O)Nc2cccc(Cl)c2C)nnc1C(C)C	none (no result: Tb hexokinase, b-catenin transl, MT stabilize HCS, HMGR II inh)
Cc1ccc(/C=C/C(=O)N2CCc3ccccc32)o1	MT stabilize HCS 10 (no result: b-catenin transl)
CCCCCC1C(=O)CCC1CC(=O)OC (stereo not given)	none (no result: Tb hexokinase, b-catenin transl, MT stabilize HCS, HMGR II inh)
Cc1cc(C)c2c(c1)c(C)cc1nnc(SCC(=O)NC3CCCC3)n12	none (no result: Tb hexokinase, b-catenin transl, MT stabilize HCS, HMGR II inh)
CCOC(=O)c1c(N)nn(C(=O)c2ccccc2F)c1-c1ccc(OC)cc1	none
Cc1nc2c3cc(F)ccc3n(Cc3ccccc3F)c2s1	MT stabilize HCS 27
COc1ccccc1N1CCN(c2ncnc3c2oc2ccccc23)CC1	b-catenin transl 74, MT stabilize HCS 27
Cc1ccccc1CN1C2=NCCN2C(=O)C2=C1CCN(Cc1ccccc1)C2	EP2 antag 49 (no result: Tb hexokinase, b-catenin transl, MT stabilize HCS, HMGR II inh)
O=C(NCc1ccncc1)C12CC3CC(CC(C3)C1)C2	none
NC(=O)c1nnn(Cc2cc(Cl)c(C(=O)c3ccc(Cl)cc3)c(Cl)c2)c1N	EP2 antag 44 (no result: Tb hexokinase, b-catenin transl, MT stabilize HCS, HMGR II inh)
CCCc1cc(-c2nc(N)ncc2-c2csc(C)n2)c(O)cc1OC	none
CC1CCN(c2nc3c(cc2C#N)COC(C)(C)C3)CC1	HMGR II inh 9.7
O=S(=O)(Nc1nccs1)c1ccc(Br)cc1	none
COc1cc2[nH]c(=O)c(C(=O)NCc3ccncc3)c(O)c2cc1OC	none (no result: Tb hexokinase, b-catenin transl, MT stabilize HCS, HMGR II inh)
COc1cccc(NC(=S)/C(=C(\[O-])c2ccc(C)c([N+](=O)[O-])c2)[n+]2ccccc2)c1	none
C(=C\c1ccccc1)/C=N/Nc1nc2ccccc2[nH]1	MT stabilize HCS 13
CN1CCCN(C(=O)c2cc(=O)[nH]c3ccccc23)c2nc3ccccc3nc21	none
Brc1ccccc1-c1nnc2sc(-c3ccc4c(c3)OCCO4)nn12	MT stabilize HCS 38 (no result: b-catenin transl)
COc1ccc(C2C=C(c3ccc(C)c(C)c3)Nc3ncnn32)c(OC)c1OC (stereo not given)	MT stabilize HCS 23 (no result: b-catenin transl)
O=S(=O)(Nc1nccs1)c1cc(Cl)ccc1Cl	EP2 mod 61
Cc1c(C(=O)O)ccc2c1NC(c1ccc(OCC#N)cc1)C1CC=CC21 (stereo not given)	none (no result: Tb hexokinase, b-catenin transl, MT stabilize HCS, HMGR II inh)
CCNc1ccc(S(=O)(=O)C(F)(F)F)cc1NC(=O)C12CCC(CC1)C2	EP2 antag 76
Cc1nc2c3cc(F)ccc3n(CCN3CCCCC3)c2s1	MT stabilize HCS 14
CCOC(=O)/C=c1\s/c(=C\c2ccccc2C)c(=O)n1CC(=O)NCc1ccc2c(c1)OCO2	MT stabilize HCS 22
Cc1noc(C)c1CCC(=O)N1CCC(C(=O)c2nc3ccccc3s2)CC1	none (no result: Tb hexokinase, b-catenin transl, EP2 antag, MT stabilize HCS, HMGR II inh)
CCOc1ccc(-c2nnn(CC(=O)NCc3ccco3)n2)cc1OCC	none
CNC(=S)N1N=C(c2ccc(C)cc2)CC1c1cc(OC)ccc1OC (stereo not given)	MT stabilize HCS 12
CCC(Sc1ccccn1)C(=O)Nc1cccc([N+](=O)[O-])c1 (stereo not given)	HMGR II inh 14
CC1CCCCN1C(=O)CSc1nnc(-c2ccco2)n1Cc1ccco1 (stereo not given)	none (no result: Tb hexokinase, b-catenin transl, MT stabilize HCS, HMGR II inh)
CCCCCCCNC1=CC(=O)CC(c2ccccc2)C1 (stereo not given)	MT stabilize HCS 12
COc1ccc(NC(=O)N2c3ccccc3C(C)=CC2(C)C)cc1	none
CN1CCC[C@H]1c1cccnc1.O=C(O)c1ccccc1O.O=C([OH2+])c1ccccc1O.O=C([OH2+])c1ccccc1O.[Mn+2]	EP2 antag 40 (no result: Tb hexokinase, b-catenin transl, MT stabilize HCS, HMGR II inh)
CCOc1ccccc1N(CC(=O)Nc1ccc2c(c1)OCCO2)S(=O)(=O)c1ccc(C)cc1	none (no result: Tb hexokinase, b-catenin transl, MT stabilize HCS, HMGR II inh)
CC(=O)Nc1ccc(S(=O)(=O)N2c3ccccc3C(C)=CC2(C)C)cc1	b-catenin transl 81, MT stabilize HCS 8.6
CC(=O)c1cccc2c(O)c(C3=Nc4ccccc4C3=O)[nH]c12	EP2 antag 47
Cc1cccc2cc(C#N)c(N3CCCCC3)nc12	EP2 mod 74 (no result: Tb hexokinase, b-catenin transl, MT stabilize HCS, HMGR II inh)
COc1cccc(/C=N/NC(=O)CSc2ccccc2C)c1O	none
Cc1ccc(C(=O)C2=C(O)C(=O)N(Cc3ccccc3)C2c2cccnc2)o1 (stereo not given)	EP2 mod 61
N#Cc1cnc(SCC(=O)NNC(=O)COc2ccccc2)nc1N	none (no result: Tb hexokinase, b-catenin transl, MT stabilize HCS, HMGR II inh)
CN1CCC[C@H]1c1cccnc1.O=C(O)c1ccccc1O.O=C([OH2+])c1ccccc1O.O=C([OH2+])c1ccccc1O.O=C([OH2+])c1ccccc1O.[Cu]	EP2 antag 40 (no result: Tb hexokinase, b-catenin transl, MT stabilize HCS, HMGR II inh)
CCOC(=O)c1c(N)sc(C(O)(C(F)(F)F)C(F)(F)F)c1-c1ccccc1	none (no result: b-catenin transl)
COc1cc(N)c(Cl)cc1C(=O)N1CCC2(CC1)NC(=O)c1ccccc1O2	none (no result: Tb hexokinase, b-catenin transl, MT stabilize HCS, HMGR II inh)
CCN(CC)C(=O)CSc1nnc(-c2cccc(C)c2)o1	none (no result: Tb hexokinase, b-catenin transl, MT stabilize HCS, HMGR II inh)
Cc1ccc(-c2cc(N)c(=O)n(CC(=O)N(C(C)C)C(C)C)n2)s1	none (no result: Tb hexokinase, b-catenin transl, MT stabilize HCS, HMGR II inh)
Cc1cccc2cc(CN(C(=O)c3cnccn3)C3CCCC3)c(=O)[nH]c12	none (no result: Tb hexokinase, b-catenin transl, MT stabilize HCS, HMGR II inh)
CC1Cc2nc(SCC(=O)NC3CCCCC3)n(C)c(=O)c2S1 (stereo not given)	EP2 antag 98
CC1CCc2sc(C(=O)OCC(=O)NCc3ccc(F)cc3)cc2C1 (stereo not given)	b-catenin transl 119
Cn1ncc(N=Cc2ccccc2)c1C(=O)Nc1cccc(Cl)c1	MT stabilize HCS 34 (no result: EP2 antag)
Cc1nn(CC(=O)N(C)CC(C)c2ccccc2)c(=O)c2cc3occc3n12 (stereo not given)	none (no result: Tb hexokinase, b-catenin transl, MT stabilize HCS, HMGR II inh)
Nc1cc2nsnc2cc1Br	EP2 antag 138
CN(CC(=O)Nc1ccccc1Sc1ccccc1)C1CCCCC1	EP2 mod 64
Fc1ccc(Br)cc1C1C=C(c2ccc(Br)s2)Nc2ncnn21 (stereo not given)	b-catenin transl 50
COc1cccc(C2NC(=S)NC(C)=C2C(=O)c2ccccc2)c1OC (stereo not given)	b-catenin transl 132, MT stabilize HCS 24
CC(C)NC(=O)CSc1nc(-c2ccccc2)nc2ccccc12	none (no result: Tb hexokinase, b-catenin transl, MT stabilize HCS, HMGR II inh)
Cc1ccc(-c2cccc(C(=O)NCCc3ccccc3)n2)c2ccccc12	none (no result: b-catenin transl)
